Measured values taken from ChEMBL document CHEMBL1129597, “2-[2'-(Dimethylamino)ethyl]-1,2-dihydro- 3H-dibenz[de,h]isoquinoline-1,3-diones with substituents at positions 4, 8, 9, 10, and 11. Synthesis, antitumor activity, and quantitative structure-activity relationships” (J Med Chem, 1996).
pIC50: −log10 of the molar value.

Legend:
A549 = assay: Activity against A549 cancer cell line.; type: functional, cell-based; details: Homo sapiens
L1210 [1] = assay: Antitumor activity against sensitive L1210 murine leukemia cell lines.; type: functional, cell-based; details: Mus musculus
In short: (§1)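 Murine L1210 leukemia cells, sensitive or MDR subline, in culture. Continuous drug exposure during MTT assay. Five concentrations per analogue, six determinations per concentration. The IC50 was derived.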

L1210 [2] = assay: Antitumor activity against murine leukemia L1210 cell line.; type: functional, cell-based; details: Mus musculus; in short: as §1
MCF7 [3] = assay: Antitumor activity against human mammary carcinoma mitoxantrone-resistant […] breast cell line.; type: functional, cell-based
MCF7 [4] = assay: Antitumor activity against human mammary carcinoma doxorubicin-resistant […] breast cell line.; type: functional, cell-based
MCF7 [5] = assay: Antitumor activity against human mammary carcinoma sensitive […] breast cell line.; type: functional, cell-based
OVCAR-3 [6] = assay: Antitumor activity against human ovarian OVCAR-3 cell lines.; type: functional, cell-based
In short: (§2)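 Cultured human tumor cells (melanoma UACC375, ovarian OVCAR3) under continuous drug exposure. Growth was read by sulforhodamine or MTT assay. Five concentrations per analogue, six determinations per concentration. IC50 values were derived from these.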

WiDr [7] = assay: Activity against human colon carcinoma sensitive WiDr cell line.; type: functional, cell-based
WiDr [8] = assay: Activity against human colon carcinoma multi drug resistant (MDR)-WiDr cell line.; type: functional, cell-based
UACC-375 = assay: Antitumor activity against human melanoma UACC375 cell line.; type: functional, cell-based; in short: as §2
Rattus norvegicus = species: Rattus norvegicus; assay: Cardiotoxicity measured by the ATP/protein ratio compared with untreated controls using neonatal rat heart myocyte assay.; type: functional
In short: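 Neonatal rat heart myocytes exposed to drug for 1 h. The ATP/protein ratio was measured versus untreated control myocytes. IC50 is the concentration reducing this ratio to 50% of control.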

[9] = The quotient of the IC50 in the myocytes divided by the mean IC50 in the three cell lines; type: functional
In short: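 Calculated index: the myocyte IC50 divided by the mean IC50 across three tumor lines (sensitive L1210, melanoma UACC375, ovarian OVCAR3).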

L1210 [10] = assay: Compound was tested for antitumor activity against Murine leukemia cell line (L1210).; type: functional, cell-based; details: Mus musculus; in short: as §1
MCF7 [11] = assay: Compound was tested for antitumor activity against Human mammary carcinoma sensitive cell line ([…] breast).; type: functional, cell-based
WiDr [12] = assay: The compound tested for activity againstHuman colon carcinoma sensitive WiDr cell line.; type: functional, cell-based; details: Homo sapiens
MCF7 [13] = assay: Compound was tested for antitumor activity against Human mammary carcinoma Doxorubicin resistant […] breast cell line.; type: functional, cell-based
[14] = (§3) Percent increase in life span when given at a dose in P388 leukemia cells of mice; type: functional
In short: (§4)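 P388 leukemia in mice, standard NCI protocol: 10^6 leukemia cells given ip; compound given ip in equal doses on days 1, 5 and 9. Highest dose used was 10% below the LD10 for acute toxicity in that mouse species. %ILS = 100 × (treated life span − control life span)/control life span, reported at the highest nontoxic dose.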

Mus musculus = species: Mus musculus; assay: as §3; type: functional; in short: as §4
OVCAR-3 [15] = assay: Compound was tested for antitumor activity against. Human ovarian (OVCAR-3) cell lines.; type: functional, cell-based
WiDr [16] = assay: Compound was tested for antitumor activity against The compound tested for activity against Human colon carcinoma, Multi Drug resistant(MDR) WiDr - cell line.; type: functional, cell-based
WiDr (Homo sapiens) = assay: Compound was tested for antitumor activity against The compound tested for activity against Human colon carcinoma sensitive WiDr cell line.

Structure (SMILES)	pIC50 (A549)	pIC50 (L1210 [1])	pIC50 (L1210 [2])	pIC50 (MCF7 [3])	pIC50 (MCF7 [4])	pIC50 (MCF7 [5])	pIC50 (OVCAR-3 [6])	pIC50 (WiDr [7])	pIC50 (WiDr [8])	pIC50 (UACC-375)	pIC50 (Rattus norvegicus)	Toxicity ratio [9]	further results
COc1ccc2cc3ccccc3c3c2c1C(=O)N(CCN(C)C)C3=O	7.09	7.15	6.75	6.28	6.16	6.46	6.29	6.18	6.05	6.74			
Cc1ccc2cc3cccc4c3c(c2c1)C(=O)N(CCN(C)C)C4=O	7.85	7.39	7.27	7.05	6.85	6.96	7.17	6.92	6.92	7.09	6.00	16	
Cc1ccc2cc3ccccc3c3c2c1C(=O)N(CCN(C)C)C3=O	7.47	7.27		6.85			6.91		6.92	6.75	5.87	12	pIC50 (L1210 [10]): 7.17; pIC50 (MCF7 [11]): 6.41; pIC50 (WiDr [12]): 7.22; pIC50 (MCF7 [13]): 6.48
CN(C)CCN1C(=O)c2cccc3cc4ccc(C#N)cc4c(c23)C1=O	8.66	7.82	7.89	7.92	7.70	7.89	7.92	7.96	7.80	8.00	6.98	9	
COc1ccc2cc3cccc4c3c(c2c1)C(=O)N(CCN(C)C)C4=O	7.51	7.68	7.28	7.39	7.28	7.42	7.11	7.40	7.21	7.28	5.04	182	
CN(C)CCN1C(=O)c2cccc3cc4ccc(NC(=O)C(C)(C)C)cc4c(c23)C1=O													ILS [14]: 105%
CN(C)CCN1C(=O)c2cccc3cc4ccc(Cl)cc4c(c23)C1=O	8.09	8.29	8.11	7.32	8.10	7.24	7.19	7.77	7.07	7.19	6.11	18	
CN(C)CCN1C(=O)c2cccc3cc4ccccc4c(c23)C1=O [AZONAFIDE]											5.70	44	ILS (Mus musculus): 79%
CN(C)CCNc1ccc2cc3ccccc3c3c2c1C(=O)N(CCN(C)C)C3=O	7.11	6.68	6.61	6.64	6.28	6.72	6.15	6.40	6.17	6.41	6.13	1.7	
CN(C)CCN1C(=O)c2cccc3cc4ccc(-c5ccccc5)cc4c(c23)C1=O	6.92	7.15	6.89	7.48	6.72	7.15	6.46	6.74	6.49	5.73			
CN(C)CCN1C(=O)c2c(Cl)ccc3cc4ccccc4c(c23)C1=O	7.92	8.00		7.22		7.30				6.48	6.05	5.2	pIC50 (L1210 [10]): 7.82; pIC50 (OVCAR-3 [15]): 6.74; pIC50 (WiDr [16]): 6.72; pIC50 (MCF7 [13]): 7.07; pIC50 (WiDr (Homo sapiens)): 7.05
CN(C)CCN1C(=O)c2cccc3cc4ccc([N+](=O)[O-])cc4c(c23)C1=O	8.60	7.60	7.60	7.85	8.06	7.89	7.64	8.02	7.13	7.74	6.10	36	
CN(C)CCN1C(=O)c2cccc3cc4ccc(I)cc4c(c23)C1=O	7.51	6.51	7.28	7.31	7.23	7.38	6.75	7.40	6.89	6.20	5.32	13	
